Laboratory results published in ChEMBL document CHEMBL1821649, “Synthesis, characterization of some benzazoles bearing pyridine moiety: search for novel anticancer agents” (2011).

How the values were obtained:
Type in all cases: functional
[1] = test system: SF-295; assay: Antitumor activity against human SF295 cells after 48 hrs by SRB assay; details: SF-295, 48 h; for CC50: read-out: LC50 (the source's name)
In short: (§1)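 NCI-60 human tumour cell panel run under the National Cancer Institute Drug Evaluation Branch protocol. Compounds passing a single-dose prescreen were retested on all lines at five 10-fold dilutions. Growth was expressed as percent growth of treated cells. Response parameters were GI50 (molar concentration giving 50% growth inhibition), TGI (total growth inhibition) and LC50 (median lethal concentration).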

[2] = test system: OVCAR-5; assay: Antitumor activity against human OVCAR5 cells after 48 hrs by SRB assay; details: OVCAR-5, 48 h; for CC50: read-out: LC50 (the source's name); in short: as §1
[3] = test system: OVCAR-3; assay: Antitumor activity against human OVCAR3 cells after 48 hrs by SRB assay; details: OVCAR-3, 48 h; for CC50: read-out: LC50 (the source's name); in short: as §1
[4] = test system: ACHN; assay: Antitumor activity against human ACHN cells after 48 hrs by SRB assay; details: for CC50: read-out: LC50 (the source's name); in short: as §1
[5] = test system: SK-MEL-5; assay: Antitumor activity against human SK-MEL-5 cells after 48 hrs by SRB assay; details: SK-MEL-5, 48 h; in short: as §1
[6] = test system: HCT-15; assay: Antitumor activity against human HCT15 cells after 48 hrs by SRB assay; details: HCT-15, 48 h; for CC50: read-out: LC50 (the source's name); in short: as §1
[7] = test system: OVCAR-4; assay: Antitumor activity against human OVCAR4 cells after 48 hrs by SRB assay; details: OVCAR-4, 48 h; for CC50: read-out: LC50 (the source's name); in short: as §1
[8] = test system: Malme-3M; assay: Antitumor activity against human MALME-3M cells after 48 hrs by SRB assay; in short: as §1
[9] = test system: MDA-MB-231; assay: Antitumor activity against human MDA-MB-231 cells after 48 hrs by SRB assay; details: MDA-MB-231, 48 h; for CC50: read-out: LC50 (the source's name); in short: as §1
[10] = test system: KM12; assay: Antitumor activity against human KM12 cells after 48 hrs by SRB assay; details: KM12, 48 h; for CC50: read-out: LC50 (the source's name); in short: as §1
[11] = test system: RPMI-8226; assay: Antitumor activity against human RPMI8226 cells after 48 hrs by SRB assay; details: RPMI-8226, 48 h; for CC50: read-out: LC50 (the source's name); in short: as §1
[12] = test system: NCI-H322M; assay: Antitumor activity against human NCI-H322M cells after 48 hrs by SRB assay; details: for CC50: read-out: LC50 (the source's name); in short: as §1
[13] = test system: OVCAR-8; assay: Antitumor activity against human OVCAR8 cells after 48 hrs by SRB assay; details: OVCAR-8, 48 h; in short: as §1
[14] = test system: A549; assay: Antitumor activity against human A549 cells after 48 hrs by SRB assay; details: A549, 48 h; for CC50: read-out: LC50 (the source's name); in short: as §1
[15] = test system: SF-539; assay: Antitumor activity against human SF539 cells after 48 hrs by SRB assay; details: SF-539, 48 h; for CC50: read-out: LC50 (the source's name); in short: as §1
[16] = test system: NCI-H522; assay: Antitumor activity against human NCI-H522 cells after 48 hrs by SRB assay; details: NCI-H522, 48 h; in short: as §1
[17] = test system: LOX IMVI; assay: Antitumor activity against human LOXIMVI cells after 48 hrs by SRB assay; details: for CC50: read-out: LC50 (the source's name); in short: as §1
[18] = test system: SW-620; assay: Antitumor activity against human SW620 cells after 48 hrs by SRB assay; details: SW-620, 48 h; for CC50: read-out: LC50 (the source's name)
In short: (§2)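 NCI-60 human cancer cell line panel run under the NCI Drug Evaluation Branch protocol. Compounds were first screened at a single dose. Those meeting preset inhibition thresholds were retested at five 10-fold dilutions. Output was percent growth of treated cells, given as % growth inhibition. GI50, TGI and LC50 values were derived from the five-dose data.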

[19] = test system: MDA-MB-468; assay: Antitumor activity against human MDA-MB-468 cells after 48 hrs by SRB assay; details: MDA-MB-468, 48 h; for CC50: read-out: LC50 (the source's name); in short: as §1
[20] = test system: U-251; assay: Antitumor activity against human U251 cells after 48 hrs by SRB assay; details: U-251, 48 h; for CC50: read-out: LC50 (the source's name); in short: as §2
[21] = test system: COLO 205; assay: Antitumor activity against human COLO205 cells after 48 hrs by SRB assay; details: COLO 205, 48 h; in short: as §1
[22] = test system: SNB-19; assay: Antitumor activity against human SNB19 cells after 48 hrs by SRB assay; details: SNB-19, 48 h; in short: as §1
[23] = test system: UACC-257; assay: Antitumor activity against human UACC257 cells after 48 hrs by SRB assay; details: UACC-257, 48 h; in short: as §2
[24] = test system: MOLT-4; assay: Antitumor activity against human MOLT4 cells after 48 hrs by SRB assay; details: MOLT-4, 48 h; in short: as §1
[25] = test system: K562; assay: Antitumor activity against human K562 cells after 48 hrs by SRB assay; details: K562, 48 h; in short: as §1
[26] = test system: TK-10; assay: Antitumor activity against human TK10 cells after 48 hrs by SRB assay; details: TK-10, 48 h; for CC50: read-out: LC50 (the source's name); in short: as §2
[27] = test system: SK-MEL-28; assay: Antitumor activity against human SK-MEL-28 cells after 48 hrs by SRB assay; details: SK-MEL-28, 48 h; in short: as §1
[28] = test system: A498; assay: Antitumor activity against human A498 cells after 48 hrs by SRB assay; details: A498, 48 h; for CC50: read-out: LC50 (the source's name); in short: as §1
[29] = test system: SK-OV-3; assay: Antitumor activity against human SKOV3 cells after 48 hrs by SRB assay; details: SK-OV-3, 48 h; in short: as §1
[30] = test system: HCT-116; assay: Antitumor activity against human HCT116 cells after 48 hrs by SRB assay; details: HCT-116, 48 h; for CC50: read-out: LC50 (the source's name); in short: as §1

Cc1cc2nc(-c3c(N)ncc(C#N)c3-c3ccc(Cl)cc3)[nH]c2cc1C
GI50 [1]: 10 µM
TGI [1]: 27.5 µM
CC50 [1]: 75.6 µM
GI50 [2]: 14.7 µM
TGI [2]: > 100 µM
CC50 [2]: > 100 µM
GI50 [3]: 13.9 µM
TGI [3]: 76 µM
CC50 [3]: > 100 µM
GI50 [4]: 11.1 µM
TGI [4]: > 100 µM
CC50 [4]: > 100 µM
GI50 [5]: 10 µM
LC50 [5]: > 100 µM
TGI [5]: 33.4 µM
GI50 [6]: 30.6 µM
TGI [6]: > 100 µM
CC50 [6]: > 100 µM
GI50 [7]: 4.4 µM
TGI [7]: 25.4 µM
CC50 [7]: > 100 µM
GI50 [8]: 14.5 µM
LC50 [8]: > 100 µM
TGI [8]: 78.8 µM
GI50 [9]: 10.5 µM
TGI [9]: 44.2 µM
CC50 [9]: > 100 µM
GI50 [10]: 14.8 µM
TGI [10]: > 100 µM
CC50 [10]: > 100 µM
GI50 [11]: 5.55 µM
TGI [11]: > 100 µM
CC50 [11]: > 100 µM
GI50 [12]: 27.7 µM
TGI [12]: > 100 µM
CC50 [12]: > 100 µM
GI50 [13]: 4.53 µM
LC50 (median lethal concentration) [13]: > 100 µM
TGI [13]: 29.6 µM
GI50 [14]: 4.17 µM
TGI [14]: 24.9 µM
CC50 [14]: > 100 µM
GI50 [15]: 2.07 µM
TGI [15]: 5.78 µM
CC50 [15]: 27 µM
GI50 [16]: 4.07 µM
LC50 [16]: 96.5 µM
TGI [16]: 27.9 µM
GI50 [17]: 5.83 µM
TGI [17]: 26 µM
CC50 [17]: 80.7 µM
GI50 [18]: 32.4 µM
TGI [18]: > 100 µM
CC50 [18]: > 100 µM
GI50 [19]: 12.4 µM
TGI [19]: 51.5 µM
CC50 [19]: > 100 µM
GI50 [20]: 5.48 µM
TGI [20]: 21.4 µM
CC50 [20]: 66.2 µM
GI50 [21]: 6.24 µM
LC50 [21]: > 100 µM
TGI [21]: 83.4 µM
GI50 [22]: 19.5 µM
LC50 (median lethal concentration) [22]: > 100 µM
TGI [22]: 75.6 µM
GI50 [23]: 11.4 µM
LC50 [23]: > 100 µM
TGI [23]: 82.6 µM
GI50 [24]: 100 µM
LC50 [24]: > 100 µM
TGI [24]: > 100 µM
GI50 [25]: 31.5 µM
LC50 [25]: > 100 µM
TGI [25]: > 100 µM
GI50 [26]: 4.67 µM
TGI [26]: 21.3 µM
CC50 [26]: 69.5 µM
GI50 [27]: 5.8 µM
LC50 (median lethal concentration) [27]: > 100 µM
TGI [27]: 40.2 µM
GI50 [28]: 11.8 µM
TGI [28]: 59.2 µM
CC50 [28]: > 100 µM
GI50 [29]: 11.9 µM
LC50 [29]: 65.1 µM
TGI [29]: 27.9 µM
GI50 [30]: 3.47 µM
TGI [30]: 19.7 µM
CC50 [30]: 66.3 µM

COc1ccc(-c2c(C#N)cnc(N)c2-c2nc3cc(C)c(C)cc3[nH]2)cc1
GI50 [1]: 6.41 µM
TGI [1]: 23.4 µM
CC50 [1]: 68.2 µM
GI50 [2]: 52.4 µM
TGI [2]: > 100 µM
CC50 [2]: > 100 µM
GI50 [3]: 14.8 µM
TGI [3]: 30.4 µM
CC50 [3]: 62.2 µM
GI50 [4]: 3.98 µM
TGI [4]: > 100 µM
CC50 [4]: > 100 µM
GI50 [5]: 8.78 µM
LC50 [5]: > 100 µM
TGI [5]: > 100 µM
GI50 [6]: 5.81 µM
TGI [6]: > 100 µM
CC50 [6]: > 100 µM
GI50 [7]: 22.5 µM
TGI [7]: > 100 µM
CC50 [7]: > 100 µM
GI50 [8]: 6 µM
LC50 [8]: > 100 µM
TGI [8]: 48.3 µM
GI50 [9]: 8.28 µM
TGI [9]: > 100 µM
CC50 [9]: > 100 µM
GI50 [10]: 3.47 µM
TGI [10]: > 100 µM
CC50 [10]: > 100 µM
GI50 [11]: 32.5 µM
TGI [11]: > 100 µM
CC50 [11]: > 100 µM
GI50 [12]: 15.5 µM
TGI [12]: > 100 µM
CC50 [12]: > 100 µM
GI50 [13]: 5.2 µM
LC50 (median lethal concentration) [13]: > 100 µM
TGI [13]: 26.8 µM
GI50 [14]: 6.54 µM
TGI [14]: 72.5 µM
CC50 [14]: > 100 µM
GI50 [15]: 11.5 µM
TGI [15]: 41.9 µM
CC50 [15]: > 100 µM
LC50 [16]: > 100 µM
GI50 [17]: 5.74 µM
TGI [17]: > 100 µM
CC50 [17]: > 100 µM
GI50 [18]: 6.76 µM
TGI [18]: > 100 µM
CC50 [18]: > 100 µM
GI50 [19]: 6.22 µM
TGI [19]: 23.1 µM
CC50 [19]: 68 µM
GI50 [20]: 3.65 µM
TGI [20]: 12.7 µM
CC50 [20]: 53.9 µM
GI50 [21]: 7.78 µM
LC50 [21]: > 100 µM
TGI [21]: 63.7 µM
GI50 [22]: 7.06 µM
LC50 (median lethal concentration) [22]: > 100 µM
TGI [22]: 57.1 µM
GI50 [23]: 52 µM
LC50 [23]: > 100 µM
TGI [23]: > 100 µM
GI50 [24]: > 100 µM
LC50 [24]: > 100 µM
TGI [24]: > 100 µM
GI50 [25]: 6.03 µM
LC50 [25]: > 100 µM
TGI [25]: > 100 µM
GI50 [26]: 5.94 µM
TGI [26]: 26.4 µM
CC50 [26]: 99.6 µM
GI50 [27]: 17.2 µM
LC50 (median lethal concentration) [27]: > 100 µM
TGI [27]: > 100 µM
GI50 [28]: 10.7 µM
TGI [28]: 63.6 µM
CC50 [28]: > 100 µM
GI50 [29]: 4.84 µM
LC50 [29]: 59.6 µM
TGI [29]: 18.4 µM
GI50 [30]: 4.63 µM
TGI [30]: > 100 µM
CC50 [30]: > 100 µM
